Assay outcomes as filed in PubChem BioAssay.
Hits are enriched below; roughly 3.9% of the tested compounds scored in any of these assays.
APP 5'UTR act: APP 5'UTR luciferase reporter activation; activation, % at 2 µM; AID 1276; SH-SY5Y APP 5'UTR luciferase reporter, luminescence; zero percent = DMSO vehicle wells; 1% of 190,000 active;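 active = activation above a set limit, based on mean plus 3 SD of controls, cut at about 140% in these data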
Rad51 HR inh: Rad51 (human) homologous recombination inhibition; hRad51 DNA strand exchange, fluorescence dequenching; inhibition, % at 10 µM; 0.085% of 200,000 active; AID 1385;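 active = inhibition above 40% at the single screening dose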;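 also: 0% = DMSO control wells and 100% = blanks with heterologous ssDNA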
Target sequence (Q06609 whole entry, looked up): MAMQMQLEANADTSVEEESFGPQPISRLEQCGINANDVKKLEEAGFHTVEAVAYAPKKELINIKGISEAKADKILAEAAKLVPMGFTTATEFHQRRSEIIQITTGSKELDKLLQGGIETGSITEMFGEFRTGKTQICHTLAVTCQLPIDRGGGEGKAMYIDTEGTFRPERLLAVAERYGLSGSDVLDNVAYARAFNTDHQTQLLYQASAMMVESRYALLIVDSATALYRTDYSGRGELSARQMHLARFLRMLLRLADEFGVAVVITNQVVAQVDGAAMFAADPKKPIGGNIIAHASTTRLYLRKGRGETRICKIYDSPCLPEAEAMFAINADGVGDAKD
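System: human Rad51 nucleoprotein filaments preassembled on unlabelled ssDNA. Reagent: labelled 47-mer dsDNA for strand exchange. Schedule: 30-min compound preincubation and 15-min exchange, both room temperature. Measured by: FRET fluorescence dequenching, excitation 485 nm, emission 520 nm. Read-out: Fluorescence-based percent inhibition, control- and blank-normalised. Benchmarks: plate controls and plate blanks.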
NF-kB expr up: NF-kB expression increase, human neuronal cells | NF-kB reporter expression; active compounds read high | fold change at 12.5 µM | 1.6% of 190,000 active; in the data active = fold change above about 3.3
FLuc stim CS: firefly luciferase counter-screen for stimulation assays. 200,000 tested, under 10 active. ATPlite luciferase biochemical, luminescence, 10 min; 0 = ATP-free wells, 1 = DMSO control. AID 1027. activation factor at 10 µM;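 active = luciferase activation factor, scaled between plate controls, of at least 2 with compound at 10 µM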
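Assay system – cell-free luciferase reagent · Medium – PBS-based ATP solution · Dosing – test compounds dosed from 2 mM stocks in 100% DMSO · Timing – 10 min, room temperature · Technique – light output (luminescence) · Measure – luminescence gain marking luciferase activators · Controls – No-ATP low control, compound-free enzyme-plus-ATP high control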
STAT1 act: activators of IFN-gamma induced STAT1 signaling; NIH 3T3 STAT1-luciferase reporter, luminescence; 100% = IFN-gamma alone, no compound; activation (% of control), % at 5.5 µM; 2.6% of 200,000 active;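 active = activation above the screen-wide mean activation plus 3 SD, cut at about 130% in these data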;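 also: raw ratio to IFN-gamma control signal so 100% means no change and 0% no light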
FLuc inh counter: counter-screen for luciferase assay inhibitors: firefly luciferase inhibition; ATPLite firefly luciferase biochemical luminescence, 10 min; P08659; inhibition, % at 10 µM; 1.5% of 200,000 active;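 active = inhibition above about 50% when tested at 10 µM, limit read from the data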
Starred values were filed as active, the others as inactive; . = no result given; ! = not confirmed by another sample.

SMILES	APP 5'UTR act	Rad51 HR inh	NF-kB expr up	FLuc stim CS	STAT1 act	FLuc inh counter
Cc1ccn2c(-c3n[nH]c(=S)n3C)c(C)nc2c1	4.4	1.2	1.4	1	102.5	-0.7
Cn1c(-c2ccc(F)cc2)cnc1SCC(=O)N1CCCc2ccccc21	-2.1	2.3	0.93	1	94.5	1.7
O=C(NNc1nc2ccc(F)cc2s1)c1cccc(F)c1	31.0	0.2	1.36	1	117.3	-2.6
CCOC(=O)c1cnn(-c2ccc(C(F)(F)F)cn2)c1N	28.2	-3.1	2.63	1	144.7*	3.4
O=C(NC(=S)N(CC1CCC1)CC1CCCO1)c1cccc([N+](=O)[O-])c1 (stereo not drawn)	7.6	1.8	1.04	1.1	94.1	-7.2
Oc1cccc(/C=N/Nc2cccc3cccnc23)c1	227.3*	-10.4	8.92*	0.2	53.3	80.9*
CC1(C)CC(=O)C(N=Nc2ccc(-c3ccccc3)cc2)=C(O)C1	136.9*	-12.8	2.28	1	105.0	-0.4
CC(C)c1ccc2oc3nc(N)c(C(=O)O)cc3c(=O)c2c1	.	-10.2	.	0.1	.	94.8*
O=C(NCC1CC1)c1cc(-c2ccccc2)nn1CC1CC(c2cccnc2)=NO1 (stereo not drawn)	.	0.9	.	.	.	.
CCNC(=S)NNC(=O)c1cc(C)nc2ccccc12	-19.6	1.7	1.03	1	92.2	-4.9
Cc1cccc(/C=C/c2nc3ccccc3c(=O)[nH]2)c1	92.4	4.1	6.3*	0.3	120.6	67.8*
N/C(=N\OC(=O)c1ccc2c(c1)OCO2)c1ccc([N+](=O)[O-])cc1	49.1	-1.7	1.71	0.9	129.2*	14.9
O=C(COC(=O)c1cc(-c2cccs2)nn1-c1ccccc1)Nc1ccc(Cl)c([N+](=O)[O-])c1	-4.5	-4.4	1.04	1	91.8	-3.5
COc1ccccc1-n1cnc2cc(NCc3cccs3)ccc21	-93.1	7.8	3.34*	1	112.9	-2.5
O=C(COc1ncnc2ccccc12)c1ccc(Cl)cc1	29.9	-0.1	1.2	0.2	133.8*	80.2*
O=C(N/N=C/C(Cl)=C/c1ccccc1)c1ccccn1	131.4	1.6	4.26*	0.2	121.8	80.6*
Cc1cc(NC(=O)CSc2nc(-c3ccccc3Cl)nc3c2c(=O)n(C)c(=O)n3C)no1	3.0	.	1.01	1	94.0	-4.3
COc1ccc(OCC(O)Cn2c(N)nc3c2c(=O)[nH]c(=O)n3C)cc1 (stereo not drawn)	.	-8.7	.	.	.	.
Oc1ccc(Cl)cc1C1=NNC(c2ccc(Cl)cc2)C1 (stereo not drawn)	54.9	1.0	1.27	1	129.7*	2.2
C/C(=N\NC(=O)c1ccccc1NC(=O)c1ccc(Cl)cc1)c1ccncc1	62.1	30.8	3.16	0	10.9	97.9*
C/C(=N\NC(=O)C1COc2ccccc2O1)c1ccc(N2CCOCC2)cc1 (stereo not drawn)	2.8	2.4	0.86	1.1	102.3	-6.5
CCc1ccc(NC(=O)COc2ccc(F)cc2C(=O)c2cnn(-c3ccccc3)c2)cc1	49.5	4.2	1.16	1	129.9*	-2.9
CCNC(=O)COC(=O)c1cc(-c2ccc(OC)cc2)nc2ccccc12	14.7	-3.8	0.88	0.7	95.9	28.0
O=C(Nc1nc2ccccc2s1)C1CCN(S(=O)(=O)c2cc([N+](=O)[O-])ccc2Cl)CC1	.	-2.3	.	.	.	.
N/C(=N\OC(=O)c1cc(Cl)ccc1Cl)c1ccncc1	24.1	22.7	1.88	0.9	141.4*	6.7
SMILES	APP 5'UTR act	Rad51 HR inh	NF-kB expr up	FLuc stim CS	STAT1 act	FLuc inh counter
CCCc1nc2ccc(NC(=O)c3cccs3)cc2c(=O)n1Cc1ccccc1Cl	16.5	.	0.97	1	99.2	-4.1
CC(C)c1ccc(NC(=O)COc2ccccn2)cc1	41.5	-1.9	1.27	0.9	129.9*	13.6
N/C(=N\OC(=O)c1cccc(Cl)c1)c1cccnc1	75.2	0.6	2.56	0.3	114.6	68.3*
N=c1c2cn[nH]c2nc(SCC(=O)c2ccc(Br)cc2)n1-c1ccc(Br)cc1	-15.6	-1.9	0.89	1.1	104.7	-7.7
CNC(CC(C)C)C(=O)NC1C(=O)NC(CC(N)=O)C(=O)NC2C(=O)NC3C(=O)NC(C(=O)NC(C(=O)O)c4cc(O)cc(O)c4-c4cc3ccc4O)C(O)c3ccc(c(Cl)c3)Oc3cc2cc(c3OC2OC(CO)C(O)C(O)C2OC2CC(C)(N)C(O)C(C)O2)Oc2ccc(cc2Cl)C1O (stereo not drawn)	.	5.3	.	.	.	.
COC(=O)N/N=C(/c1ccccc1)C1CCCCC1	4.8	18.9	5.59*	1	95.9	-4.4
COc1ccc(C2=NOC(C(=O)N3CCOCC3)C2)cc1OC (stereo not drawn)	4.0	-1.0	1.06	1	106.8	1.2
N/C(=N\OC(=O)COc1ccc2ccccc2c1)c1ccncc1	-5.0	-1.1	0.87	1	101.3	-4.6
Cc1ccc2c(C(=O)CN3CCN(C(=O)c4ccco4)CC3)c(C)[nH]c2c1	.	12.5	.	.	.	.
COC(=O)Cc1c(C)nc2nc(-c3ccc(Cl)cc3)[nH]n2c1=O	-13.3	3.0	1.46	0.4	94.0	57.8*
c1ccc(SCc2nc3ccccc3[nH]2)cc1	68.5	-3.5	2.27	0.8	111.8	22.4
Cn1c(=O)cc(Nc2ccccc2)c2c(=O)n(-c3ccccc3)c(=O)n(-c3ccccc3)c21	.	-14.7	.	.	.	.
CCCC(=O)Nc1nc2ccc(OC)cc2s1	61.4	4.3	3.08	0.8	144.5*	17.0
COc1ccc(OC)c(C(=O)COC(=O)c2ccccc2O)c1	28.0	2.9	1.27	1	107.5	-4.3
O=C(CSc1ccc(-c2ccc(F)cc2)nn1)N1CCCCC1	18.1	4.1	1.4	1	111.8	-3.4
Clc1ccccc1CSc1cc2c(nn1)-c1ccccc1CC2	57.6	.	3.74*	0.9	128.2	10.5
Cn1c2ccccc2c(=O)c2c(=O)n(Cc3ccccc3)c(-c3ccc(F)cc3)nc21	.	-11.4	.	.	.	.
O=C(Nc1ccccn1)c1ccc(NC(=O)c2ccco2)cc1	158.8*	-6.8	2.69	0.5	129.3*	47.2
Nc1ccc(/C=C/C(=O)c2cccs2)cc1	142.8*	-24.6	5.93*	0.2	121.6	76.9*
COc1cc(/C=N/N=C2/C(=O)Nc3ccccc32)cc(OC)c1O	-5.5	.	0.65	0.8	99.6	20.4
COC(=O)c1sc(NC(=O)c2ccoc2C)nc1C	22.5	-7.0	1.81	1	112.3	3.9
Clc1cc(Cl)c2nc(N3CCCCC3)sc2c1	62.8	1.1	3.3*	0.9	123.7	8.8
O=C(O/N=C1/CCSc2ccccc21)c1ccc(F)cc1	2.4	-5.5	1.22	0.1	103.6	88.4*
O=C(N/N=C/c1ccccn1)c1cccs1	18.0	10.9	1.19	0.7	131.7*	32.9
CC(C)Oc1cccc(C(=O)NC(=S)Nc2ccccc2)c1	75.1	10.8	2.08	0.7	144.6*	32.2
Cc1cc2nc(-c3ccc(SCC(=O)N4CCN(C(=O)c5ccco5)CC4)nc3)[nH]c2cc1C	40.4	-4.2	0.81	0.2	106.2	81.1*
O=C(Nc1ccc(F)cc1)c1csc(Cc2ccccc2)n1	32.1	.	2.98	0.5	123.7	52.7*
